# CDK5 p35 inh = inhibitors of human CDK5/p35 kinase, primary screen, biochemical, single concentration; Cyclin-dependent kinase 5 (Homo sapiens) + Cyclin-dependent kinase 5 activator 1 (Homo …; Recombinant CDK5/p35, ADP-Glo luminescence, 60 min; inhibition, % at 10 µM; AID 488839, 2010; actives 0.01% (n = 330,000);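 active = highest replicate inhibition of at least 50% and at least 75% of replicates reaching 50%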;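 also: plate controls were DMSO neutral control for no effect and GW8510 at 10 µM for full effect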
# Target sequence (Q00535 whole entry, looked up): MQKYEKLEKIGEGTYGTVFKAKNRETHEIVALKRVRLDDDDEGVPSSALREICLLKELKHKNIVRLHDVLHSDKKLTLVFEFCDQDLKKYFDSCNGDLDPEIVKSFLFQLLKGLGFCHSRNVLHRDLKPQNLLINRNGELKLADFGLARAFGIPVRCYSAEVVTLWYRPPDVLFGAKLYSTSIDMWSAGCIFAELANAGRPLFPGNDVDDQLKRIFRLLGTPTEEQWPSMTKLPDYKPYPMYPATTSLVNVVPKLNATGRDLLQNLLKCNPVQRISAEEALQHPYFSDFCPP
# Target sequence (Q15078 whole entry, looked up): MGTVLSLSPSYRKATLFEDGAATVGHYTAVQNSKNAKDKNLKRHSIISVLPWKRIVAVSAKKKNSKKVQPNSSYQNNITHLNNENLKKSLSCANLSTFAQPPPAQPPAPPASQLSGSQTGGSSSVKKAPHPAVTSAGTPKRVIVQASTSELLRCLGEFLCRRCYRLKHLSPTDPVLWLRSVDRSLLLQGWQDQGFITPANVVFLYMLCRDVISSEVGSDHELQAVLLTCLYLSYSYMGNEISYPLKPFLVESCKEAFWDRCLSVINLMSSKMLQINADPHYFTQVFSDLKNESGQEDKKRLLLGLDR
# PvdQ acylase = P. aeruginosa PvdQ acylase inhibitors, primary screen, biochemical, fluorescence, plate reader and imaging, single point | actives 0.063% (n = 340,000) | PvdQ acylase [Pseudomonas aeruginosa LESB58] | purified PvdQ acylase | inhibition, % at 10 µM; in the data active = inhibition above about 30%, passing the limit was not always enough;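 also: 0% = vehicle neutral wells and 100% = reference inhibitor wells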
# Vif imaging = HIV Vif self-association inhibitors, primary screen, imaging, HEK293T, single point; inhibition, % at 7.49 µM; AID 602346, 2012; HEK293T cells, Vif self-association by quenched fluorescence, 24 h; actives 0.35% (n = 340,000); in the data active = inhibition above about 50%, passing the limit was not always enough
# CAL PDZ FP-1 = untagged CAL PDZ binding inhibitors, primary screen, biochemical, fluorescence polarization, HTS | Golgi-associated PDZ and coiled-coil motif-containing protein (Homo sapiens), Q9HD26 | purified CAL PDZ, TMR-peptide fluorescence polarization, 1 h | inhibition, % at 24.9 µM | actives 0.92% (n = 300,000) | AID 602252, 2012;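 active = mean inhibition of at least 30% with at least half of replicates also reaching 30%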;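 also: 0% = DMSO neutral control and 100% = excess unlabeled competitor peptide PRC23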
# Glyco luc inh = increase of ERlucT glycosylation luciferase signal, primary screen, N-linked glycosylation inhibitor project, D54 ERlucT cells, luminescence, set 2 | D54 ERlucT glycosylation luciferase reporter, 24 h; percent of 100 nM tunicamycin response | reporter increase, % at 12.5 µM | actives 0.23% (n = 360,000) | AID 588692, 2011;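 active = mean luciferase reporter signal, scaled so untreated is 0 and the glycosylation-blocking control 100, at or above a set limit in every replicate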;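 also: luciferase carries N-glycosylation sites so blocking glycosylation raises the light; 0% = median of neutral control wells and 100% = median of 100 nM tunicamycin wells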
# CAL PDZ FP-2 = CAL PDZ peptide-binding inhibitors, primary screen, biochemical, fluorescence polarization, Cer-tagged CAL PDZ, HTS | Golgi-associated PDZ and coiled-coil motif-containing protein (Homo sapiens), Q9HD26 | inhibition, % at 20 µM | actives 0.02% (n = 330,000) | purified CAL PDZ, TMR-peptide fluorescence polarization, 1 h;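 active = highest replicate inhibition of at least 40%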;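 also: plate controls were DMSO neutral control wells for no effect and unlabeled competitor peptide control wells for full effect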
#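 material = purified tagged CAL PDZ domain construct (CerCALP) | compound dosing = 20 µM, one dose | times = 1 h at RT | measured by = fluorescence polarization from S- and P-plane intensities, G-factor corrected | read-out = inhibition from polarization loss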
# The depositor's hits bear a star; ? = inconclusive; · = not tested or not shown. Sampled rows, rich in hits. Any-hit rate of the full collection: about 1.4%.
SMILES,CDK5 p35 inh,PvdQ acylase,Vif imaging,CAL PDZ FP-1,Glyco luc inh,CAL PDZ FP-2
O=C(Nc1cnccn1)Nc1cccc(Cl)c1Cl,2,-11,-1,-3,5,-2
CC(C)Oc1ccc(F)cc1-c1cc(C(=O)Nc2ccc(C(C)(C)C)cc2)[nH]n1,·,·,0,·,42*,·
Cc1cc(C)n(CC(=O)c2ccc(Cl)cc2)n1,2,-15,-3,0,2,-1
CC(C)N(Cc1ccccc1)C(=O)CN1c2cccc3cccc(c23)S1(=O)=O,-2,-14,3,-6,-2,0
COc1ccc2cc(CCNS(=O)(=O)c3ccc(NC(C)=O)cc3)c(=O)[nH]c2c1,-1,-6,57*,0,0,-1
CCOC(=O)C1CCCN(C(=O)C2CCN(S(=O)(=O)c3c(C)noc3/C=C/c3ccccc3F)CC2)C1 (stereo unspecified),-1,-17,-2,-5,-3,-1
O=S1(=O)CC/C(=N\Nc2ccccc2)c2ccsc21,2,-1,1,33*,0,-1
O=C(NNc1cc(N2CCCC2)nc(N2CCCC2)n1)c1ccc([N+](=O)[O-])cc1,1,-11,5,30*,2,-2
C[C@H](CO)N1C[C@H](C)[C@@H](CN(C)S(=O)(=O)c2ccccc2)Oc2c(NC(=O)Cc3ccccc3)cccc2C1=O,0,-10,12,0,28*,0
COc1ccc(-c2cn3cc(C)ccc3n2)cc1F,0,59*,1,-1,-20,-7
O=C(Nc1ccc(F)c(Cl)c1)[C@@H]1O[C@H](CO)[C@H](O)[C@H](O)[C@H]1O,·,·,-2,·,1,·
COc1cc(S(=O)(=O)Nc2cccc3cn[nH]c23)c(OC)cc1Cl,-4,-14,0,95*,-2,-1
Cc1ccc(NC(=O)COC(=O)c2ccc(CN3CCCC3=O)cc2)c(Cl)c1,2,-15,22,·,2,0
COc1cc2c(c(OC)c1OC)-c1ccc(OC)c(=O)cc1C(NC(C)=O)CC2 (stereo unspecified),-1,-3,-6,-6,16,-1
O=C(NNc1ccccc1)/C(=C\c1cccnc1)NC(=O)c1ccccc1,0,-9,9,73*,1,0
CC1(C(=O)NCCOc2ccccc2Cl)CC1(Cl)Cl (stereo unspecified),-1,-14,0,·,-3,-2
CCOC(=O)C1(Cc2cccc(Cl)c2)CCCN(C(=O)c2ccnn2C)C1 (stereo unspecified),-1,-9,·,41*,·,-1
CN(C)c1ccc(C(O)Cc2nc3ccccc3n2C)cc1 (stereo unspecified),1,-15,120*,1,-11,-1
COc1ccc(NC(=S)N2CCN(C/C=C/c3ccccc3)CC2)cc1OC,-1,-7,65*,-5,-3,0
Cc1nn(C(C)C(=O)NC2CCCCCC2)c(=O)c2nn(-c3ccccc3)c(C)c12 (stereo unspecified),2,-14,-1,3,-2,-1
COc1ccc(-c2cc(C(F)(F)F)nc(S(=O)(=O)CCCC(=O)Nc3cc(C)on3)n2)cc1OC,1,-9,89*,2,-10,-1
COc1ccc(CN2CCC(n3nccc3NC(=O)C3CC3)CC2)c(OC)c1OC,1,-15,0,71*,1,0
COc1cc(CCC(=O)OCn2nnc3ccccc3c2=O)cc(OC)c1OC,0,8,59*,-2,0,-1
COc1ccc(-c2cc(C3CCNCC3)[nH]n2)cc1,2,-14,-2,0,-3,-1
Cc1ccc2cccc(NC(=O)c3ccc(Br)o3)c2n1,1,-8,·,70*,0,-1
SMILES,CDK5 p35 inh,PvdQ acylase,Vif imaging,CAL PDZ FP-1,Glyco luc inh,CAL PDZ FP-2
CC(=O)NCCNc1nc2cc(-c3ccsc3)sc2c(=O)n1C,·,·,16,·,2,·
COc1cc(=O)[nH]c(SC(C)C(=O)Nc2ccc3ccccc3c2)n1 (stereo unspecified),0,-10,1,-7,-1,-3
CCOC(=O)c1c(NC(=O)C2CCCCC2)sc2c1CCN(CC)C2,-1,-11,3,45*,-8,-1
COc1ccc(NC(C)=O)cc1NC(=O)c1ccc(Cl)cc1,0,-6,-2,0,-1,0
COc1ccc2c(c1)[C@H]1[C@H](CO2)[C@H](c2ccccc2)[C@]2(C)C(=O)Nc3ccc(C)cc3C(=O)N12,-1,6,-1,-3,58*,-1
COC(=O)c1cccc(-c2ccc(C(c3c(C)[nH][nH]c3=O)c3c(C)[nH][nH]c3=O)o2)c1,-2,0,5,2,?,-3
CCOc1ccc(/C=C/C(=O)c2ccccc2)cc1OC,-2,-15,3,1,26*,-1
COc1ccc(OC)c(S(=O)(=O)NC(=O)C2(C)CCN2C(=O)CC2CCCC2)c1 (stereo unspecified),·,·,8,·,1,·
COc1ccc(NC(=O)CC23CC4CC(CC(C4)C2)C3)cn1,1,-6,-2,·,0,-1
CC(C)CCn1c(N2CCCC2)nc2c1c(=O)[nH]c(=O)n2C,1,-22,-4,-1,1,0
CCCCOC(=O)C[N+](C)(C)CCOC1CC2CCC1(C)C2(C)C (stereo unspecified),0,2,-4,2,3,-3
Cc1nn(Cc2ccc(Cl)c(Cl)c2)c(C)c1NC(=O)c1sc2ccccc2c1Cl,1,-18,23,35*,-2,·
Cc1cc(NC(=O)c2cc(F)c(F)cc2Cl)no1,0,92*,3,-1,2,0
CNc1ccc(Br)cc(C(=O)/C=C/c2cccc(OC)c2OC)c1=O,-3,20,75*,-3,20,-1
COC(=O)c1cc(Cl)c(NC(=O)c2cc3ccccc3o2)cc1OC,1,-24,63*,-2,1,-1
CCOC(=O)c1ccc(-c2ccc(/C=N/NC(=O)c3cncc(Br)c3)o2)cc1,·,·,58*,·,-1,·
NC(=O)COC(=O)c1ccc(NS(=O)(=O)c2ccc3c(c2)OCCO3)cc1,-1,-11,5,76*,1,-1

# Compound activity: PubChem BioAssay, Broad Institute
